Laboratory results published in ChEMBL document CHEMBL1765020, “Synthesis and structure-affinity relationships of novel dibenzylideneacetone derivatives as probes for β-amyloid plaques” (J Med Chem, 2011).

Test: Displacement of [125I]IMPY from amyloid beta (1 to 42) aggregate after 2 hrs by gamma counting
Method in brief: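 Competition binding in 1 mL PBS (0.2 M, pH 7.4). Aggregated Aβ1-42 fibrils (60 nM final) with [125I]IMPY and inhibitor at 10^-5 to 10^-10 M, added in ethanol. Nonspecific binding was defined with 1 μM IMPY. Incubated 2 h at 37 °C with shaking, then vacuum-filtered through glass fibre filters and the bound fraction gamma-counted. IC50 was converted to Ki by Cheng-Prusoff; triplicate, mean ± SD.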

Compound	Ki [nM]
COc1ccc(/C=C2\CCC/C(=C\c3ccc(OC)cc3)C2=O)cc1	24.8
CN(C)c1ccc(/C=C/C(=O)/C=C/c2ccc(I)nc2)cc1	4.8
CN(C)c1ccc(/C=C/C(=O)/C=C/c2ccc(F)cc2)cc1	3.7
CN(C)c1ccc(/C=C/C(=O)/C=C/c2cccc(Oc3ccccc3)c2)cc1	3.8
COc1ccc(/C=C/C(=O)/C=C/c2ccc(N(C)C)cc2)c(OC)c1	2.8
CN(C)c1ccc(/C=C/C(=O)/C=C/c2cc(C(F)(F)F)cc(C(F)(F)F)c2)cc1	4
CN(C)c1ccc(/C=C/C(=O)/C=C/c2ccccn2)cc1	23
CN(C)c1ccc(/C=C/C(=O)/C=C/c2ccc(OC(c3ccccc3)(c3ccccc3)c3ccccc3)cc2)cc1	2.8
O=C1/C(=C/c2ccc(Cl)cc2)CCC/C1=C\c1ccc(Cl)cc1	11.4
CN(C)c1ccc(/C=C/C(=O)/C=C/c2ccc(Br)cc2)cc1	2.8
CN(C)c1ccc(/C=C/C(=O)/C=C/c2ccc(Cl)cc2)cc1	1.1
CN(C)c1ccc(/C=C/C(=O)/C=C/c2cccs2)cc1	5.3
CN(C)c1ccc(/C=C/C(=O)/C=C/c2ccc(C(=O)O)cc2)cc1	78.1
CN(C)c1ccc(/C=C/C(=O)/C=C/c2ccc3c(c2)OCO3)cc1	1.8
COc1ccc(/C=C/C(=O)/C=C/c2ccc(N(C)C)cc2)cc1OC	5.4
COc1cc(/C=C/C(=O)/C=C/c2ccc(N(C)C)cc2)ccc1OCc1ccccc1	4.1
Nc1ccc(/C=C/C(=O)/C=C/c2ccc(I)cc2)cc1	7
CN(C)c1ccc(/C=C/C(=O)/C=C/c2ccc(OCCF)cc2)cc1	5.6
COc1ccc(/C=C/C(=O)/C=C/c2ccc(OC)cc2)cc1	6.5
CN(C)c1ccc(/C=C/C(=O)/C=C/c2ccc([N+](=O)[O-])cc2)cc1	5.2
CN(C)c1ccc(/C=C/C(=O)/C=C/c2ccc[nH]2)cc1	5.8
CN(C)c1ccc(/C=C/C(=O)/C=C/c2ccc(Br)s2)cc1	3.8

Compound	Ki [nM]
CN(C)c1ccc(/C=C/C(=O)/C=C/c2c(F)cccc2Cl)cc1	9.2
CN(C)c1ccc(/C=C/C(=O)/C=C/c2ccc3[nH]ccc3c2)cc1	4.2
COc1ccc2cc(/C=C/C(=O)/C=C/c3ccc(N(C)C)cc3)ccc2c1	2.5
O=C1/C(=C/c2ccccc2)CCC/C1=C\c1ccccc1 [2,6-DIBENZYLIDENECYCLOHEXANONE]	704
CN(C)c1ccc(/C=C/C(=O)/C=C/c2cccc(Br)c2)cc1	1.9
CN(C)c1ccc(/C=C/C(=O)/C=C/c2ccc(N(c3ccccc3)c3ccccc3)cc2)cc1	131
COc1cc(OC)c(/C=C/C(=O)/C=C/c2ccc(N(C)C)cc2)c(OC)c1	39.1
CN(C)c1ccc(/C=C/C(=O)/C=C/c2cccc(N(C)C)c2)cc1	8
CN(C)c1ccc(/C=C/C(=O)/C=C/c2cccc(I)c2)cc1	5.5
Cc1ccc(/C=C/C(=O)/C=C/c2ccc(N(C)C)cc2)cc1	1.3
CN(C)c1ccc(/C=C/C(=O)/C=C/c2ccc(OCCOCCF)cc2)cc1	4.4
CNc1cccc(/C=C/C(=O)/C=C/c2ccc(N(C)C)cc2)c1	8.1
CN(C)c1ccc(/C=C/C(=O)/C=C/c2ccc(N(C)C)cc2)cc1	2.7
CN(C)c1ccc(/C=C/C(=O)/C=C/c2ccccc2)cc1	1.2
CN(C)c1ccc(/C=C/C(=O)/C=C/c2ccccc2OCc2ccccc2)cc1	18.6
CN(C)c1ccc(/C=C/C(=O)/C=C/c2ccc(Br)nc2)cc1	2.3
COc1cc(/C=C/C(=O)/C=C/c2ccc(N(C)C)cc2)cc(OC)c1OC	5.2
CN(C)c1ccc(/C=C/C(=O)/C=C/c2ccc(OCc3ccccc3)cc2)cc1	2
CN(C)c1ccc(/C=C/C(=O)/C=C/c2ccco2)cc1	8.5
COc1ccc(/C=C/C(=O)/C=C/c2ccc(N(C)C)cc2)cc1	0.7
CN(C)c1ccc(/C=C/C(=O)/C=C/c2cccc(N)c2)cc1	13.7
CN(C)c1ccc(/C=C2\CCC/C(=C\c3ccc(N(C)C)cc3)C2=O)cc1	1

Compound	Ki [nM]
CN(C)c1ccc(/C=C/C(=O)/C=C/c2cccc(F)c2)cc1	1.2
CN(C)c1ccc(/C=C/C(=O)/C=C/c2ccc(-c3ccc(Br)s3)s2)cc1	11.7
CN(C)c1ccc(/C=C/C(=O)/C=C/c2ccc(O)cc2)cc1	6.8
O=C(/C=C/c1ccc(Cl)cc1)/C=C/c1ccc(Cl)cc1	9
CN(C)c1ccc(/C=C/C(=O)/C=C/c2ccc(Cl)nc2)cc1	2.2
CN(C)c1ccc(/C=C/C(=O)/C=C/c2ccccc2O)cc1	28.2
CN(C)c1ccc(/C=C/C(=O)/C=C/c2cc(Br)ccc2O)cc1	16.2
COc1cc(/C=C/C(=O)/C=C/c2ccc(N(C)C)cc2)cc(OC)c1	4.7
CN(C)c1ccc(/C=C/C(=O)/C=C/c2ccc(N)cc2)cc1	3.7
CCN(CC)c1ccc(/C=C/C(=O)/C=C/c2ccc(N(C)C)cc2)cc1	15.7
CN(C)c1ccc(/C=C/C(=O)/C=C/c2cc([N+](=O)[O-])ccc2OCc2ccccc2)cc1	33.3
CN(C)c1ccc(/C=C/C(=O)/C=C/c2ccccc2N)cc1	8.4
CN(C)c1ccc(/C=C/C(=O)/C=C/c2cccc([N+](=O)[O-])c2)cc1	4
CNc1ccc(/C=C/C(=O)/C=C/c2ccc(N(C)C)cc2)cc1	2.9
CN(C)c1ccc(/C=C/C(=O)/C=C/c2ccccc2Cl)cc1	0.9
CNc1ccccc1/C=C/C(=O)/C=C/c1ccc(N(C)C)cc1	2640
CN(C)c1ccc(/C=C/C(=O)/C=C/c2ccc(C(F)(F)F)cc2)cc1	0.8
CN(C)c1ccc(/C=C/C(=O)/C=C/c2ccccc2[N+](=O)[O-])cc1	18.8
CN(C)c1ccc(/C=C/C(=O)/C=C/c2c(Cl)cccc2Cl)cc1	18.5
COc1cc(/C=C/C(=O)CC(=O)/C=C/c2ccc(O)c(OC)c2)ccc1O [CURCUMIN]	49.8
O=C(/C=C/c1ccccc1)/C=C/c1ccccc1	242
